Screens as filed in PubChem BioAssay.
Only some compounds are listed: those with a hit (about 1.9% of all), similar ones and a draw of the others.
FAS-TE inh: blocks the thioesterase domain of human fatty acid synthase. recombinant FAS-TE, OMFH fluorogenic substrate, fluorescence endpoint. inhibition, % at 15 µM. hit rate 0.67% among 360,000;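 active = compounds whose normalised, plate-corrected inhibition of enzyme fluorescence in the single-dose primary screen is 50% or more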;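 also: 0% = DMSO with enzyme and 100% = substrate without enzyme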
SENP1 FRET inh: SENP1 (human) catalytic domain inhibition | Q9P0U3 | recombinant SENP1 catalytic domain, CyPet-SUMO1-YPet FRET cleavage | inhibition, % at 10 µM | hit rate 0.21% among 360,000;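 active = inhibition at least 30% at 10 µM, raw YFP signal under a set limit, fluorescence ratio 0.5 to 1.5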;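 also: 0% = enzyme with DMSO and 100% = no enzyme wells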
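Assay system: hSENP1 catalytic domain, recombinant. Amount: SENP1 enzyme, 20 pM final. Schedule: 50 min reaction, RT, dark. Technique: FRET, CFP and YFP emission. Control set: no-enzyme wells low, DMSO-plus-enzyme wells high control.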
ADAM17 inh: inhibits human ADAM17; P78536; recombinant ADAM17, EDANS/DABCYL FRET peptide cleavage; inhibition, % at 6.95 µM; hit rate 0.83% among 370,000;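 active = inhibition above the mean of compounds lying between control limits plus 3 SD, set per campaign, cut at about 8.5% in these data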;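 also: 0% = DMSO-only wells as the low control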
ADAM10 inh: inhibits human ADAM10; O14672; recombinant ADAM10, EDANS/DABCYL FRET peptide cleavage, 3 h; inhibition, % at 7 µM; hit rate 0.62% among 370,000;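 active = inhibition above a per-campaign cutoff equal to the mean of compounds falling between control-based bounds plus 3 SD, cut at about 20% in these data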;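 also: 0% = DMSO wells while the 100% control is not disclosed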
Target sequence (O14672 214-748 limits assumed): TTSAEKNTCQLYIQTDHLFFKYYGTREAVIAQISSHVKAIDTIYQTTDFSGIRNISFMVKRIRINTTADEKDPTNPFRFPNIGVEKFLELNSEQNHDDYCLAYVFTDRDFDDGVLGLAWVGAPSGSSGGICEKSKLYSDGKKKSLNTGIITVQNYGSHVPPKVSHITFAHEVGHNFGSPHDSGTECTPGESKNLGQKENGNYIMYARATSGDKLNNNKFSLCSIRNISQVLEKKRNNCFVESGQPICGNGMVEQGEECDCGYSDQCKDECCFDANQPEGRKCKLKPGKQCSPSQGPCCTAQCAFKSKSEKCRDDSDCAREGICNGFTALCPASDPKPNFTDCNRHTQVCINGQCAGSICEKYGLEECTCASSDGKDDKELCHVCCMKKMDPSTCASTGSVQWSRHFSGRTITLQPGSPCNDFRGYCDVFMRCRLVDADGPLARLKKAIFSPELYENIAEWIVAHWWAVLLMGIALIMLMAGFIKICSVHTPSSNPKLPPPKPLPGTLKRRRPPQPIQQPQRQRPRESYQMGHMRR
FAS-TE inh conf: FAS thioesterase (human) inhibition, confirmation; shares compounds with FAS-TE inh; recombinant FAS-TE, OMFH fluorogenic substrate, fluorescence; inhibition, % at 15 µM; hit rate 45% among 2,300; AID 624325;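 active = compounds inhibiting the enzyme by at least 50% at 15 µM in any one of the replicates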;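 also: 0% = enzyme with DMSO only and 100% = wells lacking enzyme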
ADAM10 confirm: human ADAM10 inhibition, confirmation; shares compounds with ADAM10 inh; inhibition, % at 6.95 µM; hit rate 1% among 2,100; AID 743208; ADAM10 QFRET peptide cleavage, EDANS fluorescence;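 active = inhibition above about 20% chosen separately for each screening run, limit read from the data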;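 also: 0% = DMSO wells and 100% = marimastat wells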
ADAM17 counter: ADAM17 inhibition, counter-screen for ADAM10 exosite hits | shares compounds with ADAM10 inh | ADAM17 QFRET peptide cleavage, EDANS fluorescence | inhibition, % at 6.95 µM | hit rate 0.5% among 2,100 | AID 743214;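 active = mean triplicate inhibition above the solvent-only control wells' mean plus 3 SD, cut at about 12% in these data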;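 also: 0% = DMSO wells and 100% = marimastat wells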
ADAM10 counter: inhibits human ADAM10 in ADAM17 exosite counter-screen; shares compounds with ADAM17 inh; recombinant ADAM10, EDANS/DABCYL FRET peptide cleavage, 3 h; inhibition, % at 6.95 µM; hit rate 47% among 2,900; AID 743256;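 active = mean inhibition over the triplicate runs exceeds the activity threshold set in the earlier primary screen, cut at about 20% in these data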;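 also: 0% = DMSO wells and 100% = marimastat wells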
ADAM17 confirm: human ADAM17 inhibition, confirmation; hit rate 65% among 2,900; AID 743257; shares compounds with ADAM17 inh; inhibition, % at 6.95 µM; recombinant ADAM17, EDANS/DABCYL QFRET peptide cleavage;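 active = mean inhibition across replicates above the hit cutoff set in the primary screen, cut at about 8.5% in these data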;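 also: 0% = DMSO wells and 100% = marimastat wells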
* = called active by the depositor; . = not tested or not shown.

SMILES	FAS-TE inh	SENP1 FRET inh	ADAM17 inh	ADAM10 inh	FAS-TE inh conf	others
CCOC(=O)[C@]12Cc3ccc(C)cc3[C@H]1N(C1CCCCC1)C(=O)c1ccccc12	80*	0	6	5	24*
CSCCC(c1nnnn1Cc1ccccc1)N1CCC2(CC1)C(=O)NCN2c1ccccc1 (centres undefined)	4	2	11*	9	.	ADAM10 counter=8;ADAM17 confirm=6
O=C(CN1C(=O)[C@@H](Cc2ccc(O)cc2)N=C(c2ccccc2)c2ccccc21)NC1CCCCC1	.	.	1	3	.
COC(=O)C1=C(c2ccc(F)cc2OCc2ccccc2)C[C@@H]2CC[C@H]1N2C(=O)NCc1ccc(F)cc1	13	2	4	6	.
Cc1cccc(N2C(=O)/C(=C/c3ccc(CN(CCC#N)S(C)(=O)=O)o3)C(=O)NC2=S)c1	-6	4	9.1*	9	.	ADAM10 counter=0;ADAM17 confirm=7
O=C1NCN(c2ccccc2)C12CCN(C(CCc1ccccc1)c1nnnn1-c1ccc3c(c1)OCCO3)CC2 (centres undefined)	65*	1	11*	25*	22	ADAM10 confirm=10;ADAM17 counter=4
CCOC(=O)[C@]12Cc3ccccc3[C@H]1N(C(C)C)C(=O)c1ccccc12	13	1	5	12	.
CCOC(=O)CC[C@@H]1CC[C@]2(CCCN(Cc3cccnc3)C2)O1	.	.	-4	-5	.
Oc1ccc(O)c2c1C1(Cl)C(Cl)=C(Cl)C2(Cl)C1(Cl)Cl	51*	0	15*	41*	50*	ADAM10 confirm=5;ADAM17 counter=2;ADAM10 counter=29*;ADAM17 confirm=14*
CSCCC(c1nnnn1C1CCCCC1)N1CCC(n2c(=O)[nH]c3ccccc32)CC1 (centres undefined)	4	4	6	9	.
COc1ccc(NP(=O)(Oc2ccc(Cl)cc2)Oc2ccc(Cl)cc2)cc1OC	26	-2	12*	23*	.	ADAM10 confirm=9;ADAM17 counter=4;ADAM10 counter=41*;ADAM17 confirm=17*
O=c1oc2ccccc2c(O)c1C(c1ccc([N+](=O)[O-])cc1)c1c(O)c2ccccc2oc1=O	76*	0	5	19	82*
CC(C)C[C@H]1N=C(c2ccccc2)c2ccccc2N(CC(=O)NC(C)(C)C)C1=O	.	.	-2	0	.
CCOC(=O)[C@]12Cc3cc(Cl)ccc3[C@H]1N(C1CCCCC1)C(=O)c1cc(OC)ccc12	84*	-1	-4	-8	39*
COc1ccc(NC(=O)c2cn(CCC#N)nc2-c2ccc(OC)c(OC)c2)cc1	-2	-1	0	1	.
COc1ccc(C(c2nnnn2Cc2ccccc2)N2CCC(n3c(=O)[nH]c4ccccc43)CC2)cc1 (centres undefined)	8	0	-1	0	.
C=C1C(=O)C(C)=C2C(=O)N3Cc4[nH]c5ccccc5c4CC3(C(=O)OC)C12 (centres undefined)	.	.	-2	0	.
Clc1cc(Cl)cc(CN2Cc3ccccc3-n3nncc3C2)c1	.	.	0	4	.
Cc1c(C(c2ccc(F)cc2)c2c(O)c3ccccc3oc2=O)c(=O)n(-c2ccccc2)n1C (centres undefined)	3	2	4	-12	.
COC(=O)C1=C(c2ccc(F)cc2OCc2ccccc2)C[C@@H]2CC[C@H]1N2C(=O)NCc1ccc([N+](=O)[O-])cc1	39	3	9.0*	15	.	ADAM10 counter=30*;ADAM17 confirm=20*
COP(=O)(OC)C(C)NC(=O)OCc1ccccc1 (centres undefined)	.	.	-5	-4	.
CC(C)=CCc1c(O)cc2c(c1O)C(=O)CC(c1ccc(O)cc1)O2 (centres undefined)	-34	1	9.3*	19	.	ADAM10 counter=37*;ADAM17 confirm=20*
COc1ccc(OC(=O)N(C)C[C@H]2OCc3cnnn3CCCC(=O)N([C@@H](C)CO)C[C@@H]2C)cc1	.	.	6	6	.
